Source: ChEMBL document CHEMBL4673370, “Modifications at C(5) of 2-(2-Pyrrolidinyl)-Substituted 1,4-Benzodioxane Elicit Potent α4β2 Nicotinic Acetylcholine Receptor Partial Agonism with High Selectivity over the α3β4 Subtype” (J Med Chem, 2020)

Legend:
[1] = biological target: T1, Neuronal acetylcholine receptor; alpha3/beta4 (Homo sapiens, UniProt P30926+P32297); assay: Displacement of [3H]-epibatidine from human alpha3beta4 transfected in HEK293 cell membranes preincubated for 5 mins followed by [3H]-epibatidine addition and measured after overnight incubation by liquid scintillation beta counter analysis; set-up: species or system Membrane
T1 sequence (P30926 whole entry): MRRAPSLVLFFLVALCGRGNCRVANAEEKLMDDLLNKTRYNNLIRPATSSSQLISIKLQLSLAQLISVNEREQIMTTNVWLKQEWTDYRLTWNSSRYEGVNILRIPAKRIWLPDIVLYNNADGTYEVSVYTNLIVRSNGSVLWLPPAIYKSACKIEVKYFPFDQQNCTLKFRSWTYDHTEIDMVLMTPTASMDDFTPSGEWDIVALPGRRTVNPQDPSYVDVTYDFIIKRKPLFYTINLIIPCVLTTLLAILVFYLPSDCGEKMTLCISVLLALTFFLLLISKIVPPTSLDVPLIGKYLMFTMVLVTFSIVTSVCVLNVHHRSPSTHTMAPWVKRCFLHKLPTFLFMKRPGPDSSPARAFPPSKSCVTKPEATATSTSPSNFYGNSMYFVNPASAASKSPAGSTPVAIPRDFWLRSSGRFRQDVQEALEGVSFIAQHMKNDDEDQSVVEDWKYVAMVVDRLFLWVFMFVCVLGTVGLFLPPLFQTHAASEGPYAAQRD
T1 sequence (P32297 whole entry): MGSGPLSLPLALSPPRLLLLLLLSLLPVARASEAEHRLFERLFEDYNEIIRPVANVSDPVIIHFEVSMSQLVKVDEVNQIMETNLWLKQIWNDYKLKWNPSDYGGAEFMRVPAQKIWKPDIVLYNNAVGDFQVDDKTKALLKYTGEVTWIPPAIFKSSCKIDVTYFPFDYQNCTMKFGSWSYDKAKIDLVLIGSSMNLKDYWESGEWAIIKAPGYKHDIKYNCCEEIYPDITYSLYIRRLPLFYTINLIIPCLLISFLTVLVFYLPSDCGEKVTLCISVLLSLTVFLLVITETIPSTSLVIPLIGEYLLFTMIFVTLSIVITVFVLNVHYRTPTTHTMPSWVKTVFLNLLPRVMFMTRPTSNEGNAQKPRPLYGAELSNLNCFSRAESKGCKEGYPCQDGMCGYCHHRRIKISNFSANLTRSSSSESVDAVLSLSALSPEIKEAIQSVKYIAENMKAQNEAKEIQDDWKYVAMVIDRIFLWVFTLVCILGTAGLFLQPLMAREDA
Procedure, shortened: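 Membranes (rat cerebral cortex for α4β2; HEK cells stably transfected with human α3β4) were pre-exposed to rising compound concentrations for 5 min. They were then incubated overnight at 4 °C with [3H]epibatidine (0.1 nM for α4β2, 0.25 nM for α3β4). Samples were filtered on PEI-soaked GFC filters and counted by β scintillation. Nonspecific binding was set with 100 nM epibatidine.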

[2] = biological target: Neuronal acetylcholine receptor; alpha4/beta2 (Rattus norvegicus, UniProt P09483+P12390); assay: Displacement of [3H]-Epibatidine from alpha4beta2 nAChR in rat cerebral cortex membrane preincubated for 5 mins followed by [3H]-Epibatidine addition and measured after overnight incubation by liquid scintillation beta counter analysis; format: cell membranes
Sequence of Neuronal acetylcholine receptor; alpha4/beta2 (Rattus norvegicus, UniProt P09483+P12390) (P09483 whole entry): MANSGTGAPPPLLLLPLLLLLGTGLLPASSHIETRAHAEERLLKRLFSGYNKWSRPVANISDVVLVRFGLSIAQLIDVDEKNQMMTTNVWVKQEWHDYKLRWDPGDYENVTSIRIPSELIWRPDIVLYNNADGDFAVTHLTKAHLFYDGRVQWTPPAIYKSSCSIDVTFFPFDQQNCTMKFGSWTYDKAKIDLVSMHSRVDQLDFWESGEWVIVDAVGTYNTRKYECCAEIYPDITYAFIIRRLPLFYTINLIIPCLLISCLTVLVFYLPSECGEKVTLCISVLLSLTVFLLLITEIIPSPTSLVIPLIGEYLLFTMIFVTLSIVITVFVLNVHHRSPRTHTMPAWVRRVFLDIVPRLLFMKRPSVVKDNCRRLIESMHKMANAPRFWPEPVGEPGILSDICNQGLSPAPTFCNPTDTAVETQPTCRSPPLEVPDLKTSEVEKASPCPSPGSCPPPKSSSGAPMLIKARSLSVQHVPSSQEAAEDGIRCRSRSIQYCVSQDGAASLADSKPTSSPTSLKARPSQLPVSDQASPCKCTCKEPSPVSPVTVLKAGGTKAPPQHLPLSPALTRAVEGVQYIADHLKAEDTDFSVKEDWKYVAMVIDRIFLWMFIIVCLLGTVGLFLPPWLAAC
Sequence of Neuronal acetylcholine receptor; alpha4/beta2 (Rattus norvegicus, UniProt P09483+P12390) (P12390 whole entry): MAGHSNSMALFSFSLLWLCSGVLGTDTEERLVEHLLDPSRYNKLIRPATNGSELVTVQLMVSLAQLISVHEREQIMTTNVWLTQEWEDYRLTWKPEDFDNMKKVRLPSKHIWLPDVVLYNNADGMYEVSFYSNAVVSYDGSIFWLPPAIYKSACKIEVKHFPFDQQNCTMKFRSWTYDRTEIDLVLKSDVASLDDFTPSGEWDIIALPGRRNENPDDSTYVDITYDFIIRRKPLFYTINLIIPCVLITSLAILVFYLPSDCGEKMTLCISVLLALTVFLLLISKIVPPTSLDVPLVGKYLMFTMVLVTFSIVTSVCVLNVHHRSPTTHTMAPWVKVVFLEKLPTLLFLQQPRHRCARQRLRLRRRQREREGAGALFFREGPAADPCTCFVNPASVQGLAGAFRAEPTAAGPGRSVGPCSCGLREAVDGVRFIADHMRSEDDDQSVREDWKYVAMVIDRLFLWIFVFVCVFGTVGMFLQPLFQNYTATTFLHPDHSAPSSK
Procedure, shortened: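 Membranes (rat cerebral cortex for α4β2; HEK cells stably transfected with human α3β4) were pre-exposed to rising compound concentrations for 5 min. Samples were filtered on PEI-soaked GFC filters and counted by β scintillation. Nonspecific binding was set with 100 nM epibatidine.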

[3] = biological target: T1, Neuronal acetylcholine receptor; alpha3/beta4; assay: Partial agonist activity at human alpha3beta4 transfected in rat GH4-C1 cells assessed as maximum response at holding potential of -70 mV by whole cell patch clamp electrophysiology method relative to ACh; format: cell-based
Procedure, shortened: (§1)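 GH4C1 cells were transiently transfected by magnetofection with 0.5 μg of each human subunit cDNA (wild-type or S108A α4β2; α3β4). Whole-cell currents were recorded in HEPES-buffered saline at pH 7.3, with CsCl/BAPTA pipettes and fast perfusion of agonist. Concentrations were applied sequentially, and peak currents were normalized to 100 μM ACh on the same cell. EC50, Imax and Hill coefficient came from a Hill-equation fit.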

[4] = biological target: T1, Neuronal acetylcholine receptor; alpha3/beta4; assay: Antagonist activity at human alpha3beta4 transfected in rat GH4-C1 cells assessed as inhibition of ACh-induced response at holding potential of -70 mV by whole cell patch clamp electrophysiology method; format: cell-based
[5] = biological target: T2, Neuronal acetylcholine receptor; alpha4/beta2 (Homo sapiens, UniProt P17787+P43681); assay: Agonist activity at wild type human alpha4beta2 transfected in rat GH4-C1 cells at holding potential of -70 mV by whole cell patch clamp electrophysiology method; format: cell-based; procedure, shortened: as §1
T2 sequence (P17787 whole entry): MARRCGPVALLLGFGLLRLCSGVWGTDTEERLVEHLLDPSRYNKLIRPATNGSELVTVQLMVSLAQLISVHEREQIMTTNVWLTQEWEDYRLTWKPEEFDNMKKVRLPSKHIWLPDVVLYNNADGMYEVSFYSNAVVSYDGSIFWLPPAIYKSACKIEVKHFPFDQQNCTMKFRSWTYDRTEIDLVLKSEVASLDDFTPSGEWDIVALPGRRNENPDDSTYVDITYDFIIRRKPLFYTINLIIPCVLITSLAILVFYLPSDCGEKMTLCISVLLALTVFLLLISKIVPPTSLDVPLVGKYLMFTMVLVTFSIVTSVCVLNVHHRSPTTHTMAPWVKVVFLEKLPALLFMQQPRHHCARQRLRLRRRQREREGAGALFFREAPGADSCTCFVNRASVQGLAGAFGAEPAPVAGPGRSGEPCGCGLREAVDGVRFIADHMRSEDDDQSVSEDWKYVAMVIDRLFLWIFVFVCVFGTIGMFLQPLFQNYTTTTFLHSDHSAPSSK
T2 sequence (P43681 whole entry): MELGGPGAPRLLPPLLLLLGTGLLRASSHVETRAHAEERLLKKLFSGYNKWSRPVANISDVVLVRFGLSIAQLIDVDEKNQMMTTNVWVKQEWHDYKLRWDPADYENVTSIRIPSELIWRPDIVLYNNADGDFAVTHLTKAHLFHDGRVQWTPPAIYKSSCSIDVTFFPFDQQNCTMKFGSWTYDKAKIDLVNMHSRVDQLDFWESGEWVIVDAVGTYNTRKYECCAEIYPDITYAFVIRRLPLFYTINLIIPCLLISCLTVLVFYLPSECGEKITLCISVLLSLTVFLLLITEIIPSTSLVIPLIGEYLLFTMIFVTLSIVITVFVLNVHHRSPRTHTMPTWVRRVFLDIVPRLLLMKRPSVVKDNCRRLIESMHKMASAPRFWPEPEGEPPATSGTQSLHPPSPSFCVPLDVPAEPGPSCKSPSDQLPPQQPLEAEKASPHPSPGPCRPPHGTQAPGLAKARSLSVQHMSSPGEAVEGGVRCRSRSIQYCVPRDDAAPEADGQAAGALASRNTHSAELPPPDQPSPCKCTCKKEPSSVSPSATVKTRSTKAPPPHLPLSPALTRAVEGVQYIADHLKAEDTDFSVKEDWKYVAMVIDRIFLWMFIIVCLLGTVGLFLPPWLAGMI

[6] = Displacement of [3H]-epibatidine from human alpha4beta2 nAChR S108A mutant transfected in human Hela cell membranes preincubated for 5 mins followed by [3H]-Epibatidine addition and measured after overnight incubation by liquid scintillation beta counter analysis
Procedure, shortened: (§2)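 HeLa cells were transiently transfected (JetPEI) with 7.5 μg each of α4 and β2 (wild-type or mutant) cDNA and harvested after 24 h. Membranes were pre-exposed to compounds for 5 min, then incubated overnight at 4 °C with 0.1 nM [3H]epibatidine, filtered and counted by β scintillation. Ki came from the Cheng–Prusoff equation, three independent experiments in duplicate.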

[7] = biological target: T2, Neuronal acetylcholine receptor; alpha4/beta2; assay: Partial agonist activity at human alpha4beta2 transfected in rat GH4-C1 cells assessed as maximum response at holding potential of -70 mV by whole cell patch clamp electrophysiology method relative to ACh; format: cell-based; procedure, shortened: as §1
[8] = biological target: T1, Neuronal acetylcholine receptor; alpha3/beta4; assay: Partial agonist activity at human alpha3beta4 transfected in rat GH4-C1 cells at holding potential of -70 mV by whole cell patch clamp electrophysiology method; format: cell-based; procedure, shortened: as §1
[9] = tested on: GH4-C1; assay: Agonist activity at human alpha4beta2 S108A mutant transfected in rat GH4-C1 cells assessed as maximum response at holding potential of -70 mV by whole cell patch clamp electrophysiology method relative to ACh; format: cell-based; procedure, shortened: as §1
[10] = Agonist activity at human alpha4beta2 S108A mutant transfected in rat GH4-C1 cells at holding potential of -70 mV by whole cell patch clamp electrophysiology method; format: cell-based; procedure, shortened: as §1
[11] = biological target: T2, Neuronal acetylcholine receptor; alpha4/beta2; assay: Partial agonist activity at human alpha4beta2 transfected in rat GH4-C1 cells at holding potential of -70 mV by whole cell patch clamp electrophysiology method; format: cell-based; procedure, shortened: as §1
[12] = biological target: T2, Neuronal acetylcholine receptor; alpha4/beta2; assay: Partial agonist activity at wild type human alpha4beta2 transfected in rat GH4-C1 cells assessed as maximum response at holding potential of -70 mV by whole cell patch clamp electrophysiology method relative to ACh; format: cell-based; procedure, shortened: as §1
[13] = biological target: T2, Neuronal acetylcholine receptor; alpha4/beta2; assay: Displacement of [3H]-epibatidine from wild type human alpha4beta2 nAChR transfected in human Hela cell membranes preincubated for 5 mins followed by [3H]-epibatidine addition and measured after overnight incubation by liquid scintillation beta counter analysis; procedure, shortened: as §2
[14] = biological target: Neuronal acetylcholine receptor subunit alpha-7 (Rattus norvegicus, UniProt Q05941); assay: Displacement of [125I]alpha-bungarotoxin from alpha7nAChR in rat hippocampus membranes preincubated for 5 mins followed by [125I]alpha-bungarotoxin addition and measured after overnight incubation by liquid scintillation beta counter analysis; format: cell membranes, Membrane
Sequence of Neuronal acetylcholine receptor subunit alpha-7 (Q05941 whole entry): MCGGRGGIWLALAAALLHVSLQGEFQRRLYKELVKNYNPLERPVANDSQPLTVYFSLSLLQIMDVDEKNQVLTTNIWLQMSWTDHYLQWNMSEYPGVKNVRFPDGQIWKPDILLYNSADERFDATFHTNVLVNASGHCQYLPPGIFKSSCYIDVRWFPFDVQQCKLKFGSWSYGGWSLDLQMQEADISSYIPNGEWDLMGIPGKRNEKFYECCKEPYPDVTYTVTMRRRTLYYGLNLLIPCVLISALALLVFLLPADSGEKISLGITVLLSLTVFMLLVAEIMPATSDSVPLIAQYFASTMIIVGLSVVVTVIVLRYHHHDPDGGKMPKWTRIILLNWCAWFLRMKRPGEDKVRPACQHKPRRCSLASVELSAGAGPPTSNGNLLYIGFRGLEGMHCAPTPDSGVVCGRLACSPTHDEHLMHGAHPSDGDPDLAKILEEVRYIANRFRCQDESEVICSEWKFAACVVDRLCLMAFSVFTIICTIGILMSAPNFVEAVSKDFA

[15] = Selectivity index, ratio of Ki for displacement of [3H]-Epibatidine from wild type human alpha4beta2 nAChR transfected in Hela cell membrane to Ki for displacement of [3H]-Epibatidine from human alpha4beta2 nAChR S108A mutant transfected in Hela cell membrane; format: cell membranes; procedure, shortened: as §2

SMILES	Ki [1] [µM]	Ki [2] [µM]	Ki [14] [µM]	further results
CN1CCC[C@H]1[C@H]1COc2ccc(O)cc2O1	0.7			
CN1CCC[C@H]1[C@@H]1COc2c(O)cccc2O1	3.9	0.55		
CN1CCC[C@H]1[C@H]1COc2c(N)cccc2O1	13	0.131	44.5	Imax [3]: 38.2%; IC50 [4]: 54.6 µM; EC50 [5]: 2.4 µM; Ki [6]: 0.156 µM; Imax [7]: 21.8%; EC50 [8]: 8.7 µM; Imax [9]: 31%; EC50 [10]: 2.4 µM; EC50 [11]: 0.005 µM; Imax [12]: 31%; Ki [13]: 0.373 µM; Ratio Ki [15]: 2.4
CN1CCC[C@H]1[C@@H]1COc2cc([N+](=O)[O-])ccc2O1	15	46	31.5	
CN1CCC[C@H]1[C@@H]1COc2c(cccc2-c2ccccc2)O1	2.7	0.64	45.5	
CN1CCC[C@H]1[C@@H]1COc2c(cccc2[N+](=O)[O-])O1	1.1	12.2		
CN1CCC[C@H]1[C@H]1COc2cc(-c3ccccc3)ccc2O1	5.8	92	2.1	
CN1CCC[C@H]1[C@@H]1COc2ccc([N+](=O)[O-])cc2O1	4.5	14	10.4	
CN1CCC[C@H]1[C@@H]1COc2c(N)cccc2O1	3.9	7.1	109	
CN1CCC[C@H]1[C@@H]1COc2cc(N)ccc2O1	3.5	86		
CN1CCC[C@H]1[C@@H]1COc2cc(O)ccc2O1	1.9	50	26.8	
CN1CCC[C@H]1[C@H]1COc2cc([N+](=O)[O-])ccc2O1	4.8	> 100	13.5	
CN1CCC[C@H]1[C@@H]1COc2ccc(N)cc2O1	0.019	0.022	2.6	Imax [3]: 24%; Ki [6]: 0.006 µM; Imax [7]: 36%; EC50 [8]: 19 µM; EC50 [11]: 14 µM; Ki [13]: 0.046 µM; Ratio Ki [15]: 7.7
CC(=O)Nc1ccc2c(c1)O[C@@H]([C@@H]1CCCN1C)CO2	8.7	46		
CN1CCC[C@H]1[C@@H]1COc2ncccc2O1		0.41	89	EC50 [5]: 2.6 µM; Ki [6]: 0.265 µM; Imax [7]: 24.2%; Imax [9]: 26%; EC50 [10]: 2.6 µM; Imax [12]: 26%; Ki [13]: 0.114 µM; Ratio Ki [15]: 0.43
CN1CCC[C@H]1[C@H]1COc2c(cccc2[N+](=O)[O-])O1	6.7	0.335		
CN1CCC[C@H]1[C@H]1COc2c(O)cccc2O1	> 100	1.7		
CN(C)c1ccc2c(c1)O[C@H]([C@@H]1CCCN1C)CO2	2.2	147		
CN1CCC[C@H]1[C@H]1COc2c(cccc2-c2ccccc2)O1	5.3	7.3	50	
CN1CCC[C@H]1[C@H]1COc2ccc([N+](=O)[O-])cc2O1	2.1	33	42.2	
CN1CCC[C@H]1[C@@H]1COc2cc(-c3ccccc3)ccc2O1	5.4	59	8.1	
CN1CCC[C@H]1[C@H]1COc2ccc(N)cc2O1	0.18	0.14	19.1	
CN1CCC[C@H]1[C@@H]1COc2ccc(O)cc2O1				EC50 [5]: 3.8 µM; Ki [6]: 0.0012 µM; Imax [9]: 29%; EC50 [10]: 3.8 µM; Ki [13]: 0.0067 µM; Ratio Ki [15]: 5.6
CN1CCC[C@H]1[C@H]1COc2cc(O)ccc2O1	6	71	10.5	
CN1CCC[C@H]1[C@H]1COc2cc(N)ccc2O1	8.6	74	> 10	
CN(C)c1ccc2c(c1)O[C@@H]([C@@H]1CCCN1C)CO2	25	49	> 10	
CC(=O)Nc1ccc2c(c1)O[C@H]([C@@H]1CCCN1C)CO2	1.9	6.5	> 10	
CN1CCC[C@H]1[C@@H]1COc2ccccc2O1				Ki [6]: 0.912 µM; Ki [13]: 1.17 µM; Ratio Ki [15]: 1.29
